This passage reports Activity results from ChEMBL document CHEMBL5614435.

Holding throughout (type): functional
For one experiment, the system named is INS-1E. Put plainly: Induction of insulin secretion in rat INS-1E cells assessed as median fold increase at 20 nM pretreated with glucose for 30 mins followed by KRBH washout for 30 mins and subsequent glucose and compound addition for another 30 mins by ELISA. In general terms: ELISA stands for enzyme-linked immunosorbent assay.
Experiment [1] has as its target Amyloid-beta precursor protein (Homo sapiens) (UniProt P05067). Nature of the experiment: Amyloid aggregation property at high concentration over 3 days by thioflavin-T fluorescence assay. Particulars: time 3.0 day. The method in brief: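 Peptide was dissolved in water at pH 4.2–4.5 or 7.2–7.4, filtered and centrifuged to leave monomers. ThT and NaCl were added to give 1 or 5 mg/mL peptide final. Plates were sealed and read at 37 °C with orbital shaking for 3 days (ex 445 nm/em 490 nm, bottom read). Triplicates, with peptide-free ThT background subtracted; mean and SD were reported.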

The target is the same in experiment [2]. Nature of the experiment: Amyloid aggregation property at high concentration by CD spectroscopy. The method in brief: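 Far-UV CD (185–260 nm, spectra truncated at 195 nm) in a 1.0 mm cuvette. Samples were 200–300 μM peptide with 150 mM NaCl at pH 4.5 or 7.4, kept at 37 °C and shaken at 500 rpm between acquisitions. Each spectrum is the average of 3 scans at 50 nm/min, solvent-subtracted, Savitzky–Golay smoothed, and expressed as mean residue molar ellipticity.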

Experiment [3] has the same target. Put plainly: Amyloid aggregation property at high concentration by atomic force microscopy analysis. The procedure, abridged:
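AFM in dynamic mode on 10 μL aliquots taken at the endpoint of the agitated aggregation samples: ThT samples (37 °C, pH ~4.5 or ~7.4) after 3 days and CD samples (200–300 μM, 150 mM NaCl) after 2 weeks.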

Calls of active or inactive are those of the source. The rule behind the calls is not given here. Bridge positions count the residues as written; N and C are the ends. Peptide text beside a SMILES is read from it.

Sequence of Amyloid-beta precursor protein (Homo sapiens) (P05067 whole entry): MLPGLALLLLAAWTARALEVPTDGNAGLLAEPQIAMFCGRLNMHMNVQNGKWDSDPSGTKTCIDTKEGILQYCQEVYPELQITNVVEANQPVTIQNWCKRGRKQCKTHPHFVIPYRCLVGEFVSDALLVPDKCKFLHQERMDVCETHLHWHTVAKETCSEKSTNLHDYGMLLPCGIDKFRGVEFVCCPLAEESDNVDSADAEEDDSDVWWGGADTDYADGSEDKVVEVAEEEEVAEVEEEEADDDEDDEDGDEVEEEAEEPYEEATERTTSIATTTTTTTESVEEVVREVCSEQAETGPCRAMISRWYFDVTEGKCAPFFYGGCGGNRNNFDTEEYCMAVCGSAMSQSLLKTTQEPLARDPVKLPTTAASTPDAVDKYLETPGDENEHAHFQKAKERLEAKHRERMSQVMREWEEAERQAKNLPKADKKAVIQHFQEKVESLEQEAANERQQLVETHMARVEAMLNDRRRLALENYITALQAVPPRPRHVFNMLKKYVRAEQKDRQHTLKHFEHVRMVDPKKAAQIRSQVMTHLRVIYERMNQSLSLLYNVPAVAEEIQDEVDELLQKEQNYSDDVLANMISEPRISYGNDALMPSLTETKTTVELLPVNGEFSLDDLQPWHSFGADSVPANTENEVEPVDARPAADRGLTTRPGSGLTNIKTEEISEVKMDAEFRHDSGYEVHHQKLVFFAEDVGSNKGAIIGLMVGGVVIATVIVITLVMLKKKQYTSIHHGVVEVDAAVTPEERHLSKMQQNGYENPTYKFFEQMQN

As for `CC[C@H](C)[C@@H]1NC(=O)[C@H](Cc2ccc(O)cc2)NC(=O)[C@H](CC(C)C)NC(=O)[C@H](CCCNC(=N)N)NC(=O)[C@H](C(C)C)NC(=O)[C@@H](NC(=O)[C@H](CCC(=O)O)NC(=O)[C@H](CCC(=O)O)NC(=O)[C@H](CCC(=O)O)NC(=O)[C@H](CCSC)NC(=O)[C@H](CCC(N)=O)NC(=O)[C@H](CCCCN)NC(=O)[C@H](CO)NC(=O)[C@H](CC(C)C)NC(=O)[C@H](CC(=O)O)NC(=O)[C@H](CO)NC(=O)[C@@H](NC(=O)[C@H](Cc2ccccc2)NC(=O)[C@@H](NC(=O)CNC(=O)[C@H](CCC(=O)O)NC(=O)CNC(=O)[C@@H](N)Cc2cnc[nH]2)[C@@H](C)O)[C@@H](C)O)CSSC[C@@H](C(=O)O)NC(=O)[C@@H]2CCCN2C(=O)[C@@H]2CCCN2C(=O)[C@@H]2CCCN2C(=O)[C@H](CCCNC(=N)N)NC(=O)CNC(=O)[C@H](CO)NC(=O)[C@H](CO)NC(=O)[C@@H]2CCCN2C(=O)CNC(=O)CNC(=O)[C@H](CC(=O)O)NC(=O)[C@H](CCCCN)NC(=O)[C@H](CC(C)C)NC(=O)[C@H](Cc2c[nH]c3ccccc23)NC(=O)[C@H](CCC(N)=O)NC1=O` (H-HGEGTFTSDLSKQMEEECVRLYIQWLKDGGPSSGRPPPC-OH; disulfide 18-39), the result in the experiment on INS-1E was inactive.

As to `CC[C@H](C)[C@H](NC(=O)[C@H](Cc1ccc(O)cc1)NC(=O)[C@H](CC(C)C)NC(=O)[C@H](CCCNC(=N)N)NC(=O)[C@@H](NC(=O)[C@H](C)NC(=O)[C@H](CCC(=O)O)NC(=O)[C@H](CCC(=O)O)NC(=O)[C@H](CCC(=O)O)NC(=O)[C@H](CCSC)NC(=O)[C@H](CCC(N)=O)NC(=O)[C@H](CCCCN)NC(=O)[C@H](CO)NC(=O)[C@H](CC(C)C)NC(=O)[C@H](CC(=O)O)NC(=O)[C@H](CO)NC(=O)[C@@H](NC(=O)[C@H](Cc1ccccc1)NC(=O)[C@@H](NC(=O)CNC(=O)[C@H](CCC(=O)O)NC(=O)CNC(=O)[C@@H](N)Cc1cnc[nH]1)[C@@H](C)O)[C@@H](C)O)C(C)C)C(=O)N[C@@H](CCC(N)=O)C(=O)N[C@@H](Cc1c[nH]c2ccccc12)C(=O)N[C@@H](CC(C)C)C(=O)N[C@@H](CCCCN)C(=O)N[C@@H](CC(=O)O)C(=O)NCC(=O)NCC(=O)N1CCC[C@H]1C(=O)N[C@@H](CO)C(=O)N[C@@H](CO)C(=O)NCC(=O)N[C@@H](CCCNC(=N)N)C(=O)N1CCC[C@H]1C(=O)N1CCC[C@H]1C(=O)N1CCC[C@H]1C(=O)N[C@@H](CO)C(=O)O`, the result in experiment [1], in experiment [2] and in experiment [3] was Active.
